We go through one substance from paper PMC3609526 (Diabetes Care, 2013).

This assay is described as follows: Euglycemic clamp study: pharmacodynamics by glucose infusion rate. The class given is in vivo, human (type 1 diabetic patients). The settings on record: for GIR tmax50 (time to reach 50% of maximum GIR) / GIR tmax (time to reach maximum GIR): euglycemic clamp, 12 patients, mean ± SD. The method in brief: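 Crossover design with a 5–21 d washout, in fasting C-peptide-negative patients. During a 3–7 h run-in, IV human insulin/glucose held plasma glucose at 5.5 ± 1.1 mmol/L, with insulin tapered off over the last hour. At time 0, a fast-acting insulin analogue was injected into abdominal s.c. fat. Variable 10% glucose then ran for 8 h. Arterialized venous glucose (arm warmed at 55°C) was measured every 5–10 min in duplicate, and GIR AUC was calculated.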

Where [1] appears, read: 9 × 2 IU dispersed s.c. boluses.

In the case of insulin aspart, for the setting “1 × 18 IU single s.c. bolus”, the “GIR tmax50 (time to reach 50% of maximum GIR)” value came to 49 ± 16 min and the “GIR tmax (time to reach maximum GIR)” value was determined as 127 ± 93 min. Under setting [1], the “GIR tmax50 (time to reach 50% of maximum GIR)” value is recorded as 38 ± 9 min and the “GIR tmax (time to reach maximum GIR)” value came out at 68 ± 33 min. Under “9 × 2 IU vs. 1 × 18 IU”, the “shortening of time to reach maximum GIR” value is recorded as roughly 50%.
